Assays:
[1] = molecular target: Telomerase reverse transcriptase (Homo sapiens) (UniProt O14746); assay: Activation of telomerase activity in human neonatal primary epidermal keratinocytes assessed as fold change at 0.1 to 30 nM after 24 hrs by PCR-based TRAP assay relative to untreated control
In short: (§1)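 HEKn cells from ATCC, grown in dermal basal cell medium with keratinocyte growth supplements. Seeded, medium refreshed next day, then treated 24 h the following day (0.1–30 nM; DMSO control). 2 × 10^5 harvested cells lysed on ice 30 min, lysate spun 16000g 20 min. Telomerase measured by TRAP PCR-ELISA, absorbance at 450 nm (reference ~690 nm). Fold activation versus DMSO-treated cells.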

[2] = molecular target: Telomerase reverse transcriptase (Homo sapiens) (UniProt O14746); assay: Activation of telomerase activity in human neonatal primary epidermal keratinocytes assessed as fold change at 0.5 nM after 24 hrs by PCR-based TRAP assay relative to untreated control; in short: as §1
[3] = molecular target: Telomerase reverse transcriptase (Homo sapiens) (UniProt O14746); assay: Activation of telomerase activity in human neonatal primary epidermal keratinocytes assessed as fold change at 0.1 nM after 24 hrs by PCR-based TRAP assay relative to untreated control; in short: as §1
[4] = molecular target: Telomerase reverse transcriptase (Homo sapiens) (UniProt O14746); assay: Activation of telomerase activity in human neonatal primary epidermal keratinocytes assessed as fold change at 2 nM after 24 hrs by PCR-based TRAP assay relative to untreated control; in short: as §1

Chain of Telomerase reverse transcriptase (Homo sapiens) (O14746 whole entry): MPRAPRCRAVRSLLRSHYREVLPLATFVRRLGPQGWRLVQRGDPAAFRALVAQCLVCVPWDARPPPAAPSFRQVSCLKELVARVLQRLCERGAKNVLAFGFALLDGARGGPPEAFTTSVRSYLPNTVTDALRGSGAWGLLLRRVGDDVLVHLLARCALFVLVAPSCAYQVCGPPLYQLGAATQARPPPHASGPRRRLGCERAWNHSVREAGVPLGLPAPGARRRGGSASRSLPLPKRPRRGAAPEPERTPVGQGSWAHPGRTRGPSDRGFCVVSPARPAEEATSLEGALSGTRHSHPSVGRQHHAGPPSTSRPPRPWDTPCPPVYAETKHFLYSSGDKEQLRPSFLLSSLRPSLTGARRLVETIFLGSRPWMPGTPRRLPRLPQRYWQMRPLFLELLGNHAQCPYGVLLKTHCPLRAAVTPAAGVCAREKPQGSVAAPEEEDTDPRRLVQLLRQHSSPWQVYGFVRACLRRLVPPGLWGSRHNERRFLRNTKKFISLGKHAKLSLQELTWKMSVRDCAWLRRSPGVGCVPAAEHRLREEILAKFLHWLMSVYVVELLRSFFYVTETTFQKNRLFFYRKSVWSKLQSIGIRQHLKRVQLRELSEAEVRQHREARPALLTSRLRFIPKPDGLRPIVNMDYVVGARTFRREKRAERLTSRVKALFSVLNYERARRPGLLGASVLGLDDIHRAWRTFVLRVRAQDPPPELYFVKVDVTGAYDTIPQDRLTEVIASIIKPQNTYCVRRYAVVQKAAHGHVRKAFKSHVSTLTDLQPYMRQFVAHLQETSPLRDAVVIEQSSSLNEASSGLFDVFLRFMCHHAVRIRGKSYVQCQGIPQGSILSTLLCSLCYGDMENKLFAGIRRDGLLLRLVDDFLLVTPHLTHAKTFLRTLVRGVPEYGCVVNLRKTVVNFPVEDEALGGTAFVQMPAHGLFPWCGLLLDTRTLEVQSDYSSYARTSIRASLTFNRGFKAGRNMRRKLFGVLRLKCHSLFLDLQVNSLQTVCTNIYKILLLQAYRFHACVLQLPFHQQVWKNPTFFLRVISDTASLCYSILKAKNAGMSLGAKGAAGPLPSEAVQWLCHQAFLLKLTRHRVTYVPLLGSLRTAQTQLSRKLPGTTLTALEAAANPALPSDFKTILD

fold change (FC) [1]	fold change (FC) [2]	fold change (FC) [3]	fold change (FC) [4]	SMILES
1.5 to 5.2	5			CC(C)(O)[C@@H]1CC[C@](C)([C@H]2[C@@H](O)C[C@@]3(C)[C@@H]4C[C@H](O)[C@H]5C(C)(C)[C@@H](O)CC[C@@]56C[C@@]46C[C@H](O)[C@]23C)O1
1.5 to 5.2		3.8		CC(C)(O)[C@@H]1CC[C@](C)([C@H]2[C@@H](O)C[C@@]3(C)[C@@H]4C[C@H](O)[C@H]5C(C)(C)[C@@H](O)CC[C@]5(C)C4=C[C@H](O)[C@]23C)O1
1.5 to 5.2				CC(C)(O)[C@@H]1CC[C@](C)([C@H]2[C@@H](O)C[C@@]3(C)[C@@H]4C[C@H](O)[C@H]5C(C)(C)C(=O)CC[C@@]56C[C@@]46[C@@H](O)C[C@]23C)O1
1.5 to 5.2		3.5		CC(C)(O)[C@@H]1CC[C@](C)([C@H]2[C@@H](O)C[C@@]3(CO)[C@@H]4C[C@H](O)[C@H]5C(C)(C)C(=O)CC[C@@]56C[C@@]46CC[C@]23C)O1
1.5 to 5.2		1.5	5.2	CC(C)(O)[C@@H]1CC[C@](C)([C@H]2[C@@H](O)C[C@@]3(C)[C@@H]4C[C@H](O)[C@H]5C(C)(C)[C@@H](O)CC[C@@]56C[C@@]46CC[C@]23C)O1

— ChEMBL document CHEMBL4414649, “Microbial Transformation of Cycloastragenol and Astragenol by Endophytic Fungi Isolated from Astragalus Species” (J Nat Prod, 2019)
